Screens (PubChem BioAssay)
CHT allo act: human CHT allosteric activation. 0.49% of 310,000 active. B-score at 10 µM. CHT-expressing cells, membrane potential dye, choline EC20; hits give high values; LV-AA mutant CHT in HEK293 cells;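 active means initial fluorescence not abnormally high and integrated response B-score, plate-corrected, over 3 SD above library mean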
Target sequence (Q9GZV3 whole entry, looked up): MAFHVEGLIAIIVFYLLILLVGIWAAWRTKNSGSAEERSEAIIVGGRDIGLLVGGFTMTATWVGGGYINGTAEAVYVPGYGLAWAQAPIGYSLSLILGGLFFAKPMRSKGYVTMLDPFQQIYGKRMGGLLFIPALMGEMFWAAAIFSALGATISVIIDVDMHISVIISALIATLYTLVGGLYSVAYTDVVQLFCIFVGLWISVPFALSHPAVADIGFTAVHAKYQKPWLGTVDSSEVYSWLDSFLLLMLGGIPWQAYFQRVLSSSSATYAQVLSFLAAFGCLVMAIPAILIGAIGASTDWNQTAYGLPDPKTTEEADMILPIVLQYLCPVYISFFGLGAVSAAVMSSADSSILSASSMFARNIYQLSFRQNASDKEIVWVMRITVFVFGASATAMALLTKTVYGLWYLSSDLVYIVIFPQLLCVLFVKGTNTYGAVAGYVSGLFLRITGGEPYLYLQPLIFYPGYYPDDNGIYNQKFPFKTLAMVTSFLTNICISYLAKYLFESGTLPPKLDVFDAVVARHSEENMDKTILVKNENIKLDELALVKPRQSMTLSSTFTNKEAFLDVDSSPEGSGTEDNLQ
CHT inh: inhibitors of human choline transporter CHT; Q9GZV3; CHT-expressing cells, membrane potential dye, choline response; hits give low values; B-score at 10 µM; 0.86% of 310,000 active;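 active means B-score over 3 SD under the library average, and starting fluorescence ratio not unusually high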;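 further: choline stimulus applied at its EC90 after an EC20 pre-addition; B-score computed on integrated fluorescence ratio after choline addition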
T cruzi repl: T. cruzi replication inhibition; T. cruzi beta-gal in NIH3T3, luminescence, 90 h; inhibition, % (no concentration beside the values); 1.4% of 300,000 active; AID 1885;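 active means mean inhibition across valid replicates above about 55%, limit read from the data; inconclusive means mean below that limit but half or more replicates reach it; inactive means mean below it, under half of replicates reach it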;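 further: signal also drops with host cell toxicity which is not excluded here; 0% = plate median of DMSO wells and 100% = zero luminescence signal; higher percent means less beta-gal luminescence so fewer parasites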
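System: Mouse NIH/3T3 fibroblasts infected with β-gal-expressing T. cruzi Tulahuen C4 | Quantity: NIH/3T3 cells, 5,000 per well | Reagent: 5000 reporter trypomastigotes per well | Dosing: Compound pinned at 50 nL/well, DMSO | Schedule: 3 h host attachment, then at least 90 h co-culture | Detection: GalScreen luminescence, 60 min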
PolyA inhibitor: yeast polyadenylation inhibition | S. cerevisiae SKY197-pL101 polyadenylation reporter, beta-gal luminescence; efflux-impaired pdr1/pdr3 knockout yeast; score 100 = 6 SD above DMSO | activity score, % at 12 µM | 0.02% of 300,000 active;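 active means lowest replicate activity score at least 50, where 100 means six control SD above control mean; inconclusive means lowest score under 50 but half or more replicates reach 50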;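 further: yeast exposed to compound for 9 h at 30 °C; higher score means more reporter readthrough which indicates perturbed polyadenylation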
Active calls of the source: *; i = inactive; ? = inconclusive; nt = no result given. Sampled rows, rich in hits. Any-hit rate of the full collection: about 2.6%.

SMILES	CHT allo act	CHT inh	T cruzi repl	PolyA inhibitor
O=C(CCN1CCN(c2ccccc2)CC1)N/N=C/c1ccc(O)c(O)c1O	nt	nt	-6	24
COc1ccccc1N1CCN(Cc2cc(Br)c(O)c3ncccc23)CC1	i	i	59*	3
Cc1cc2oc(=O)cc(CN3CCCCC3C)c2cc1Cl (stereo not given)	i	i	5	4
C/C(=N\NC(=O)c1cccc2ccccc12)c1ccccn1	nt	nt	64*	-36
COc1cc(C(=O)N2CCc3ccccc32)ccc1OCc1c(C)noc1C	i	i	-1	20
CC(=O)Nc1nc(C)c(-c2csc(Nc3cccc(C(C)=O)c3)n2)s1	i	i	-11	14
Cc1cc2ccccn2c1C(=O)c1ccc([N+](=O)[O-])o1	i	i	74*	-82
Cc1[nH]n(C2=NCCS2)c(=O)c1N=Nc1cccc(C(F)(F)F)c1	i	i	60*	9
c1ccc(CN2CCCC3(CCCN(Cc4nc(CC5CC5)no4)C3)C2)cc1 (stereo not given)	i	i	54	13
O=C(c1cc([N+](=O)[O-])cc([N+](=O)[O-])c1)N(Cc1nnc(-c2ccccc2Cl)o1)C1CC1	i	i	75*	-28
CN(CCc1ccccn1)C1CCCN(S(=O)(=O)c2ccc(F)c(Cl)c2)C1 (stereo not given)	i	i	72*	3
CC1(C)CC(NC(=O)COc2cc3oc(=O)c4c(c3cc2Cl)CCC4)CC(C)(C)N1	i	i	-15	8
O=S(=O)(c1ccc(-c2csc(-c3cccnc3)n2)cc1)N1CCCCC1	i	i	66*	-19
CNC(=S)N(CCc1c(C)[nH]c2ccc(C)cc12)Cc1ccco1	i	i	-6	1
CCOC(=O)c1c(NC(=O)Cn2cnc([N+](=O)[O-])n2)sc2c1CCCC2	i	i	64*	-3
CC[n+]1ccccc1/C=C1\Sc2ccc(C)cc2N1C	i	i	63*	10
CNC(=S)N/N=C/c1cccc(OCc2ccccc2F)c1	i	i	4	5
CCOC(=O)C1(Cc2ccccc2)CCN(Cc2ccon2)CC1	i	i	6	1
COc1cc(CN2CCCC(C(=O)Nc3cccc(-n4cccn4)c3)C2)ccc1F (stereo not given)	i	i	61*	-3
c1ccc(CN2CCN(c3nc(-c4ccccc4)nc(-n4ccnc4)n3)CC2)cc1	i	i	60*	-20
Nc1nn(S(=O)(=O)c2ccccc2)cc1-c1cccc([N+](=O)[O-])c1	i	i	57*	-4
COc1ccc(-c2csc(NC(=O)CSCc3c(C)noc3C)n2)c(OC)c1	i	i	12	1
CCN(CC)CCNC(=O)c1ccc(NC(=O)c2cn(-c3ccc(F)cc3)nc2-c2cccc(OC)c2)cc1	i	i	65*	13
CCn1ncc(CN2CCCC(C(=O)c3cccc(OC(C)C)c3)C2)c1C (stereo not given)	i	i	65*	-3
c1cncc(-c2nc(NCCCn3ccnc3)c3ccccc3n2)c1	i	i	17	10
SMILES	CHT allo act	CHT inh	T cruzi repl	PolyA inhibitor
CCCC1(c2ccccc2)NC(=O)N(CC(=O)c2[nH]c(C)c(C(=O)OCC)c2C)C1=O (stereo not given)	i	-9.8*	31	42
CCC(=O)c1ccc(OCC(O)CNC2CCCC2)cc1 (stereo not given)	i	i	8	14
CCn1ncc([C@@H]2C[C@H]3CN(Cc4cccc(Cl)c4)C(=O)[C@]34CCCN24)c1C	i	i	16	13
O=[N+]([O-])c1cccc(S(=O)(=O)N2CCC(c3nc(-c4ccncc4)no3)CC2)c1	i	i	61*	-15
O=C(CSc1nnc(-c2c[nH]c3ccccc23)o1)N(Cc1ccccc1)c1ccc(F)cc1	i	i	55*	9
CC1CCN(Cc2c(C(=O)N/N=C/c3cc(Cl)ccc3O)nnn2-c2nonc2N)CC1	i	i	61*	29
Cc1cc(C)cc(-n2c(N)c(C(=O)Nc3c(C)n(C)n(-c4ccccc4)c3=O)c3nc4ccccc4nc32)c1	i	i	56*	13
O=C(C1=C[C@H](c2ccc(Br)cc2)C[C@H](OCCCCO)O1)N1CCN(Cc2ccc3c(c2)OCO3)CC1	i	i	65*	-6
COc1ccc(S(=O)(=O)N2CCc3cc(OC)c(OC)cc3C2)cc1	i	i	-3	12
O=C(/C=C/c1ccc([N+](=O)[O-])s1)N1CCN(c2ccccc2)CC1	i	i	59*	-23
CS(=O)(=O)N1CCc2cc(-c3csc(NC(=O)C(c4ccccc4)c4ccccc4)n3)ccc21	i	i	61*	9
COc1ccccc1-c1nnc(Sc2nc([N+](=O)[O-])nn2C)o1	i	i	58*	-5
O=C(CSc1nnc(-c2ccc(F)cc2)c2ccccc12)Nc1ccccc1	i	i	28	-12
COc1cccc2sc(NN)nc12	i	i	-2	7
Cc1cccc(C(=O)NC(C(=O)Nc2nc(-c3ccccn3)cs2)C(C)C)c1 (stereo not given)	i	i	82*	-8
CC(C)C(NC(=O)C12CC3CC(CC(C3)C1)C2)C(=O)N/N=C/C1=C(N2CCOCC2)C(=C\c2cccc([N+](=O)[O-])c2)/CC1 (stereo not given)	i	i	56*	3
COCCSc1nc2sc3c(c2c(=O)n1-c1ccccc1)CCN(C)C3	7.5*	i	52	-12
COc1ccc(C(=O)NCc2cc(C(C)C)no2)cc1OC1CCN(C(C)C)CC1	nt	nt	10	-14
Cc1c(/C=N/Nc2nc3ccccc3[nH]2)c2ccccc2n1C	i	i	56*	11
CCOC(=O)c1ccc(-n2ccnc2)c(NC(=O)c2cccc(Br)c2)c1	i	i	63*	14
COc1ccccc1S(=O)(=O)Nc1cccc(-c2nnc3n2CCCCC3)c1	i	i	9	-4
O=C(CSc1nnc(-c2ccc(F)cc2)c2ccccc12)Nc1cccc(Cl)c1	i	i	60*	13
Cc1ccc(S(=O)(=O)N2CCCC2CNC(=O)C(=O)NC2CCCC2)cc1 (stereo not given)	i	i	-2	-30
COCCCNC(=O)CCC(=O)NNc1nc2ccccc2c2nc(C)nn12	i	i	-5	19
Cc1ccc(NC(=O)C(Cc2ccccc2)N2C(=O)C3C4CCC(C4)C3C2=O)cc1Cl (stereo not given)	i	i	78*	2
CCN(CC(=O)Nc1ccccc1C(F)(F)F)C(=O)CCS(=O)(=O)c1ccc(C)cc1	i	i	-9	-19
O=C(c1ccco1)N(CCCN1CCOCC1)c1nc(-c2ccc(Cl)cc2)cs1	i	i	67*	12
O=C(c1cc2ccccc2o1)N(Cc1nnc(-c2ccccc2Cl)o1)C1CC1	i	i	19	-3
O=c1cc(-c2ccco2)oc2c1ccc1ccccc12	i	i	14	-31
